Data from ChEMBL document CHEMBL1138520, “Molecular and conformational determinants of pituitary adenylate cyclase-activating polypeptide (PACAP) for activation of the PAC1 receptor” (J Med Chem, 2009).
Active and inactive are the calls of the source. The calls are words filed in the database; no cut-off is given here. Where a SMILES comes first, the peptide text is derived from it. [ ]: non-standard residue; d: D form. ξ: configuration not given here. ξTiq(1-COOH) = O=C(O)C1NCCc2ccccc21; ξDisc = O=C(O)C1NCc2ccccc21

Key:
[1] = molecular target: T1, Pituitary adenylate cyclase-activating polypeptide type I receptor (Homo sapiens, UniProt P41586); assay: Displacement of [125I]Ac-PACAP27 from human recombinant PAC1 receptor expressed in CHO cells by gamma- counter; assay type: cell-based
Target sequence in this assay (P41586 whole entry): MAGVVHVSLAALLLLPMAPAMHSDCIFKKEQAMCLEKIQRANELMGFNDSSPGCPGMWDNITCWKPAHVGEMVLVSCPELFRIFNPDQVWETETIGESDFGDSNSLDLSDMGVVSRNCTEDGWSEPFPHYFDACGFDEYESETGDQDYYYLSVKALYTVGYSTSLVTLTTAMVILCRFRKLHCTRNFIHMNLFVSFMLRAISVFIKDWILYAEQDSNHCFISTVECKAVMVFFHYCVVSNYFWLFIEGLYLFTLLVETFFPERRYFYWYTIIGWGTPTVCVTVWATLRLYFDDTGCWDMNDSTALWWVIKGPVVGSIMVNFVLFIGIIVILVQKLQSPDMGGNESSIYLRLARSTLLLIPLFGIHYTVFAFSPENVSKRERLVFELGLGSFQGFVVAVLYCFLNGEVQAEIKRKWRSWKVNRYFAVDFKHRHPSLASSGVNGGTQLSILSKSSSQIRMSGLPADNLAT

[2] = molecular target: T1, Pituitary adenylate cyclase-activating polypeptide type I receptor; assay: Agonist activity at human recombinant PAC1 receptor expressed in CHO cells assessed as PACAP38-induced calcium mobilization at 1 uM by FLIPR assay; assay type: functional, cell-based
Target sequence in this assay (P41586 whole entry): as above

[3] = molecular target: T1, Pituitary adenylate cyclase-activating polypeptide type I receptor; assay: Agonist activity at human recombinant PAC1 receptor expressed in CHO cells assessed as PACAP38-induced calcium mobilization at 1 uM by FLIPR assay relative to PACAP38; assay type: functional, cell-based
Target sequence in this assay (P41586 21-468 limits assumed): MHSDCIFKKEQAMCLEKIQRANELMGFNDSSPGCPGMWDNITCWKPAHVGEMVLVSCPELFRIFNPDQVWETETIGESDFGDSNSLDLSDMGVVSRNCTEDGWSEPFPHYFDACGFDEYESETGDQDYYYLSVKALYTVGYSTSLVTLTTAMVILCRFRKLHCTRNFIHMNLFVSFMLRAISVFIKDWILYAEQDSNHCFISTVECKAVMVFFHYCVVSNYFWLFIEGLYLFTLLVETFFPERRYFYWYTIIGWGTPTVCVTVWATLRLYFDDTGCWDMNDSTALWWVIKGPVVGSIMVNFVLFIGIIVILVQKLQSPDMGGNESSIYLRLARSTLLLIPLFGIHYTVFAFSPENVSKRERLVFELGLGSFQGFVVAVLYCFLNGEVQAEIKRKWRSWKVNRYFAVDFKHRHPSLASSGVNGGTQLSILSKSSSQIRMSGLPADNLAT

[4] = molecular target: T1, Pituitary adenylate cyclase-activating polypeptide type I receptor; assay: Agonist activity at human recombinant PAC1 receptor expressed in CHO cells assessed as PACAP38-induced calcium mobilization by FLIPR assay; assay type: functional, cell-based
How it was run: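 CHO cells stably expressing recombinant human PAC1, plated 24 h before assay, loaded with fluo-4 AM for 60 min at 37 °C in the dark, then rinsed into HBSS for 15 min at 37 °C. EC50 and efficacy came from nonlinear regression; 4-10 independent assays in duplicate.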
Target sequence in this assay (P41586 whole entry): as the sequence (P41586 whole entry) above

[5] = molecular target: T1, Pituitary adenylate cyclase-activating polypeptide type I receptor; assay: Agonist activity at human recombinant PAC1 receptor expressed in CHO cells assessed as PACAP38-induced calcium mobilization by FLIPR assay relative to PACAP38; assay type: functional, cell-based
How it was run: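 CHO cells stably expressing recombinant human PAC1, plated 24 h before assay, loaded with fluo-4 AM for 60 min at 37 °C in the dark, then rinsed into HBSS for 15 min at 37 °C. Peptide was added 18 s into a 150 s read (ex 480/em 525 nm), at final concentrations of 1 × 10-12 to 1 × 10^-5 M. Response was normalised to 1 × 10^-5 M PACAP38 on each plate. EC50 and efficacy came from nonlinear regression; 4-10 independent assays in duplicate.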
Target sequence in this assay (P41586 21-468 limits assumed): as the sequence (P41586 21-468 limits assumed) above

SMILES	IC50 [1] [nM]	EC50 [2]	Emax [3]	EC50 [4] [nM]	Emax [5] [%]
CC[C@H](C)[C@H](NC(=O)CNC(=O)[C@H](CC(=O)O)NC(=O)[C@H](CO)NC(=O)[C@@H](N)Cc1cnc[nH]1)C(=O)N(C)[C@@H](Cc1ccccc1)C(=O)N[C@H](C(=O)N[C@@H](CC(=O)O)C(=O)N[C@@H](CO)C(=O)N[C@@H](Cc1ccc(O)cc1)C(=O)N[C@@H](CO)C(=O)N[C@@H](CCCNC(=N)N)C(=O)N[C@@H](Cc1ccc(O)cc1)C(=O)N[C@@H](CCCNC(=N)N)C(=O)N[C@@H](CCCCN)C(=O)N[C@@H](CCC(N)=O)C(=O)N[C@@H](CCSC)C(=O)N[C@@H](C)C(=O)N[C@H](C(=O)N[C@@H](CCCCN)C(=O)N[C@@H](CCCCN)C(=O)N[C@@H](Cc1ccc(O)cc1)C(=O)N[C@@H](CC(C)C)C(=O)N[C@@H](C)C(=O)N[C@@H](C)C(=O)N[C@H](C(=O)N[C@@H](CC(C)C)C(N)=O)C(C)C)C(C)C)[C@@H](C)O	3150	Not Active	inactive		
CC[C@H](C)[C@H](NC(=O)CNC(=O)[C@H](CC(=O)O)NC(=O)[C@H]1CCCN1C(=O)[C@@H](N)Cc1cnc[nH]1)C(=O)N[C@@H](Cc1ccccc1)C(=O)N[C@H](C(=O)N[C@@H](CC(=O)O)C(=O)N[C@@H](CO)C(=O)N[C@@H](Cc1ccc(O)cc1)C(=O)N[C@@H](CO)C(=O)N[C@@H](CCCNC(=N)N)C(=O)N[C@@H](Cc1ccc(O)cc1)C(=O)N[C@@H](CCCNC(=N)N)C(=O)N[C@@H](CCCCN)C(=O)N[C@@H](CCC(N)=O)C(=O)N[C@@H](CCSC)C(=O)N[C@@H](C)C(=O)N[C@H](C(=O)N[C@@H](CCCCN)C(=O)N[C@@H](CCCCN)C(=O)N[C@@H](Cc1ccc(O)cc1)C(=O)N[C@@H](CC(C)C)C(=O)N[C@@H](C)C(=O)N[C@@H](C)C(=O)N[C@H](C(=O)N[C@@H](CC(C)C)C(N)=O)C(C)C)C(C)C)[C@@H](C)O	268	Not Active	inactive		
CC[C@H](C)[C@H](NC(=O)CNC(=O)[C@H](CC(=O)O)NC(=O)[C@H](CO)NC(=O)[C@@H](N)Cc1cnc[nH]1)C(=O)N1CCc2ccccc2C1C(=O)N[C@H](C(=O)N[C@@H](CC(=O)O)C(=O)N[C@@H](CO)C(=O)N[C@@H](Cc1ccc(O)cc1)C(=O)N[C@@H](CO)C(=O)N[C@@H](CCCNC(=N)N)C(=O)N[C@@H](Cc1ccc(O)cc1)C(=O)N[C@@H](CCCNC(=N)N)C(=O)N[C@@H](CCCCN)C(=O)N[C@@H](CCC(N)=O)C(=O)N[C@@H](CCSC)C(=O)N[C@@H](C)C(=O)N[C@H](C(=O)N[C@@H](CCCCN)C(=O)N[C@@H](CCCCN)C(=O)N[C@@H](Cc1ccc(O)cc1)C(=O)N[C@@H](CC(C)C)C(=O)N[C@@H](C)C(=O)N[C@@H](C)C(=O)N[C@H](C(=O)N[C@@H](CC(C)C)C(=O)NCC(=O)N[C@@H](CCCCN)C(=O)N[C@@H](CCCNC(=N)N)C(=O)N[C@@H](Cc1ccc(O)cc1)C(=O)N[C@@H](CCCCN)C(=O)N[C@@H](CCC(N)=O)C(=O)N[C@@H](CCCNC(=N)N)C(=O)N[C@H](C(=O)N[C@@H](CCCCN)C(=O)N[C@@H](CC(N)=O)C(=O)N[C@@H](CCCCN)C(N)=O)C(C)C)C(C)C)C(C)C)[C@@H](C)O (some centres not stated) (H-HSDGI[ξTiq(1-COOH)]TDSYSRYRKQMAVKKYLAAVLGKRYKQRVKNK-NH2)	1550	Not Active	inactive		
CC[C@H](C)[C@H](NC(=O)CNC(=O)[C@H](CC(=O)O)NC(=O)[C@H](CO)NC(=O)[C@@H](N)Cc1cnc[nH]1)C(=O)N1Cc2ccccc2C1C(=O)N[C@H](C(=O)N[C@@H](CC(=O)O)C(=O)N[C@@H](CO)C(=O)N[C@@H](Cc1ccc(O)cc1)C(=O)N[C@@H](CO)C(=O)N[C@@H](CCCNC(=N)N)C(=O)N[C@@H](Cc1ccc(O)cc1)C(=O)N[C@@H](CCCNC(=N)N)C(=O)N[C@@H](CCCCN)C(=O)N[C@@H](CCC(N)=O)C(=O)N[C@@H](CCSC)C(=O)N[C@@H](C)C(=O)N[C@H](C(=O)N[C@@H](CCCCN)C(=O)N[C@@H](CCCCN)C(=O)N[C@@H](Cc1ccc(O)cc1)C(=O)N[C@@H](CC(C)C)C(=O)N[C@@H](C)C(=O)N[C@@H](C)C(=O)N[C@H](C(=O)N[C@@H](CC(C)C)C(=O)NCC(=O)N[C@@H](CCCCN)C(=O)N[C@@H](CCCNC(=N)N)C(=O)N[C@@H](Cc1ccc(O)cc1)C(=O)N[C@@H](CCCCN)C(=O)N[C@@H](CCC(N)=O)C(=O)N[C@@H](CCCNC(=N)N)C(=O)N[C@H](C(=O)N[C@@H](CCCCN)C(=O)N[C@@H](CC(N)=O)C(=O)N[C@@H](CCCCN)C(N)=O)C(C)C)C(C)C)C(C)C)[C@@H](C)O (some centres not stated) (H-HSDGI[ξDisc]TDSYSRYRKQMAVKKYLAAVLGKRYKQRVKNK-NH2)	1750	Not Active	inactive		
CC[C@H](C)[C@H](NC(=O)CNC(=O)[C@H](CCCC(=O)O)NC(=O)[C@H](CO)NC(=O)[C@@H](N)Cc1cnc[nH]1)C(=O)N[C@@H](Cc1ccccc1)C(=O)N[C@H](C(=O)N[C@@H](CC(=O)O)C(=O)N[C@@H](CO)C(=O)N[C@@H](Cc1ccc(O)cc1)C(=O)N[C@@H](CO)C(=O)N[C@@H](CCCNC(=N)N)C(=O)N[C@@H](Cc1ccc(O)cc1)C(=O)N[C@@H](CCCNC(=N)N)C(=O)N[C@@H](CCCCN)C(=O)N[C@@H](CCC(N)=O)C(=O)N[C@@H](CCSC)C(=O)N[C@@H](C)C(=O)N[C@H](C(=O)N[C@@H](CCCCN)C(=O)N[C@@H](CCCCN)C(=O)N[C@@H](Cc1ccc(O)cc1)C(=O)N[C@@H](CC(C)C)C(=O)N[C@@H](C)C(=O)N[C@@H](C)C(=O)N[C@H](C(=O)N[C@@H](CC(C)C)C(N)=O)C(C)C)C(C)C)[C@@H](C)O	818			834	29.3
CC[C@H](C)[C@@H](C(=O)N[C@@H](Cc1ccccc1)C(=O)N[C@H](C(=O)N[C@@H](CC(=O)O)C(=O)N[C@@H](CO)C(=O)N[C@@H](Cc1ccc(O)cc1)C(=O)N[C@@H](CO)C(=O)N[C@@H](CCCNC(=N)N)C(=O)N[C@@H](Cc1ccc(O)cc1)C(=O)N[C@@H](CCCNC(=N)N)C(=O)N[C@@H](CCCCN)C(=O)N[C@@H](CCC(N)=O)C(=O)N[C@@H](CCSC)C(=O)N[C@@H](C)C(=O)N[C@H](C(=O)N[C@@H](CCCCN)C(=O)N[C@@H](CCCCN)C(=O)N[C@@H](Cc1ccc(O)cc1)C(=O)N[C@@H](CC(C)C)C(=O)N[C@@H](C)C(=O)N[C@@H](C)C(=O)N[C@H](C(=O)N[C@@H](CC(C)C)C(N)=O)C(C)C)C(C)C)[C@@H](C)O)N(C)C(=O)CNC(=O)[C@H](CC(=O)O)NC(=O)[C@H](CO)NC(=O)[C@@H](N)Cc1cnc[nH]1	1770			1810	34.5

Results, then the compound that gave them:

IC50 [1] [nM]	EC50 [2]	Emax [3]	EC50 [4] [nM]	Emax [5] [%]	SMILES
3590	Not Active	inactive			CC[C@H](C)[C@H](NC(=O)CNC(=O)[C@H](CC(=O)O)NC(=O)[C@H](CO)NC(=O)[C@@H](N)Cc1cnc[nH]1)C(=O)N1Cc2ccccc2C1C(=O)N[C@H](C(=O)N[C@@H](CC(=O)O)C(=O)N[C@@H](CO)C(=O)N[C@@H](Cc1ccc(O)cc1)C(=O)N[C@@H](CO)C(=O)N[C@@H](CCCNC(=N)N)C(=O)N[C@@H](Cc1ccc(O)cc1)C(=O)N[C@@H](CCCNC(=N)N)C(=O)N[C@@H](CCCCN)C(=O)N[C@@H](CCC(N)=O)C(=O)N[C@@H](CCSC)C(=O)N[C@@H](C)C(=O)N[C@H](C(=O)N[C@@H](CCCCN)C(=O)N[C@@H](CCCCN)C(=O)N[C@@H](Cc1ccc(O)cc1)C(=O)N[C@@H](CC(C)C)C(=O)N[C@@H](C)C(=O)N[C@@H](C)C(=O)N[C@H](C(=O)N[C@@H](CC(C)C)C(N)=O)C(C)C)C(C)C)[C@@H](C)O (some centres not stated)
2590	Not Active	inactive			CC[C@H](C)[C@H](NC(=O)CNC(=O)[C@H](CC(=O)O)NC(=O)[C@H](CO)NC(=O)[C@@H](N)Cc1cnc[nH]1)C(=O)N1CCc2ccccc2C1C(=O)N[C@H](C(=O)N[C@@H](CC(=O)O)C(=O)N[C@@H](CO)C(=O)N[C@@H](Cc1ccc(O)cc1)C(=O)N[C@@H](CO)C(=O)N[C@@H](CCCNC(=N)N)C(=O)N[C@@H](Cc1ccc(O)cc1)C(=O)N[C@@H](CCCNC(=N)N)C(=O)N[C@@H](CCCCN)C(=O)N[C@@H](CCC(N)=O)C(=O)N[C@@H](CCSC)C(=O)N[C@@H](C)C(=O)N[C@H](C(=O)N[C@@H](CCCCN)C(=O)N[C@@H](CCCCN)C(=O)N[C@@H](Cc1ccc(O)cc1)C(=O)N[C@@H](CC(C)C)C(=O)N[C@@H](C)C(=O)N[C@@H](C)C(=O)N[C@H](C(=O)N[C@@H](CC(C)C)C(N)=O)C(C)C)C(C)C)[C@@H](C)O (some centres not stated)
2170			564	65.9	CC[C@H](C)[C@H](NC(=O)CNC(=O)[C@H](CC(=O)O)NC(=O)[C@H](CO)NC(=O)[C@@H](N)Cc1cnc[nH]1)C(=O)N1Cc2ccccc2CC1C(=O)N[C@H](C(=O)N[C@@H](CC(=O)O)C(=O)N[C@@H](CO)C(=O)N[C@@H](Cc1ccc(O)cc1)C(=O)N[C@@H](CO)C(=O)N[C@@H](CCCNC(=N)N)C(=O)N[C@@H](Cc1ccc(O)cc1)C(=O)N[C@@H](CCCNC(=N)N)C(=O)N[C@@H](CCCCN)C(=O)N[C@@H](CCC(N)=O)C(=O)N[C@@H](CCSC)C(=O)N[C@@H](C)C(=O)N[C@H](C(=O)N[C@@H](CCCCN)C(=O)N[C@@H](CCCCN)C(=O)N[C@@H](Cc1ccc(O)cc1)C(=O)N[C@@H](CC(C)C)C(=O)N[C@@H](C)C(=O)N[C@@H](C)C(=O)N[C@H](C(=O)N[C@@H](CC(C)C)C(N)=O)C(C)C)C(C)C)[C@@H](C)O (some centres not stated)
